Test system: MS2 coat protein
Assay: apparent Kd, MS2 coat protein; higher = weaker binding; RNA-MaP array; FMN 200 µM where present
Outline: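 The apparent Kd is the median of filtered binding-curve fits, one per cluster, to green signal normalised to red-channel RNA signal and control-cluster median Fmax. The clusters were on Illumina sequencing chips, and stalled E. coli RNA polymerase had transcribed the designs on them. Titration used SNAP-549-labelled MS2 coat protein from 0.7 or 1.5 nM, doubling to 3 µM, without and then with constant ligand, in 100 mM Tris-HCl pH 7.5, 80 mM KCl, 4 mM MgCl2, BSA, DTT, yeast tRNA and Tween-20.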

[1] = designed as: OFF switch for flavin mononucleotide, no ligand
[2] = ligand present: flavin mononucleotide, designed as: OFF switch for flavin mononucleotide
[3] = designed as: ON switch for flavin mononucleotide, no ligand
[4] = ligand present: flavin mononucleotide, designed as: ON switch for flavin mononucleotide

Sequence	apparent Kd [1]	apparent Kd [2]	apparent Kd [3]	apparent Kd [4]
ACGCUUUGGGAGAAGGUACGUUAAUUUUUUUCCACAUGAGGAUCACCCAUGUAAGGAUAUCCCGUCGUUAAAUAGGCUACAGCA	9.59 nM	9.37 nM	–	–
AAACGCCAACAUGAGGAUCACCCAUGUUCUAGUUUAGGGUCGCAGGAUAUGACUUCGAAGCUUAGUCAGAAGGGUGAGUCCACA	–	–	13.7 nM	11.2 nM
CGCACUAUACAUGAGGAUCACCCAUGUAAUUAUGAGAUAGUCAGAAGGCAUUAUUAGUGAUUUAAUGAGGAUAUGAAUAGUGCG	–	–	79.8 nM	11.2 nM
GUCAGCUCGUGAGGAUAUACAUGUGCUGGAGACAGCACUAUUGAGUUCACAUGAGGAUCACCCAUGUAGAAGGCACGAGCUGAU	15.5 nM	27.4 nM	–	–
AGAGAGAGACAGAAGGGCAAGCUCGAUUGCGGAGAAAGCGAUCGAGCUUGCAGGAUAUGUUGAACAUGAGGAUCACCCAUGUCA	–	–	7.49 nM	7.62 nM
AAGACACAUGAGGAUCACCCAUGUCAAGAGAGACGAGGAUAUCUGAAAAAAAAAAAAAAAGGAGAAGGCGUGAAAA	–	–	109 nM	51.1 nM
CGUUCACAUGAGGAUCACCCAUGUCAGAUUUGGUCAGGAUAUGGUCGGCUUCCGCUAUUGCCAGAAGGGACUGUUG	–	–	30.5 nM	23.9 nM
AACAAGAGGAUCACCCAUGUAACAUGAGGAUCACCCAUGUUUAAGGAUAUGUACAUGAUACAUGUACAGAAGGUGGAUUGGACU	26.2 nM	27.2 nM	–	–
GUUUCGUGAGGAUAUGUGGCUUCGAUCGUGCGAACGAGGCUACAGAAGGCACAUGAGGAUCACCCAUGUUCCUC	37.4 nM	481 nM	–	–
CAGCUGAAAGUGAGGAUAUAGACUGCUUCGGCAGUCUAGAAGGCACAUGAGGAUCACCCAUGUCUCAACAGCUG	16.6 nM	70.2 nM	–	–
AAAAGUCGAGGAUAUGCAAAAUGAUUGCGAAAGCAAUCAAAACAUGAGGAUCACCCAUGUAGAAGGCGACAAAA	21.3 nM	13.9 nM	–	–
UUGGACGUCGUAGGAUAUGUAGGAUAUUCCUACAUGAGGAUCACCCAUGUUGACAUGGAAGAAGGACAGAAGGGCGAUGUCCAU	–	–	352 nM	5.27 nM
AAAACCUCAUGAGGAUAUCCAACAUGAGGAUCACCCAUGUUAGUCUCAGUACUAGGUACUUGAGAGGAGAAGGCAUGCCAGGGC	–	–	123 nM	36.2 nM
GUAGCUAUCGGAGGAUAUUCAUGAUACAUGAGGAUCACCCAUGUUAAAUUGGGAGAAGGCCGAUAGCUACAAGAGCGAAAGCUC	–	–	14.8 nM	5.54 nM
UGGACCGAGCUGUCGGUUGACUCUAAGGAUAUGACAUGAGGAUCACCCAUGUGGGAUCUAAAUUGUCAGAAGGUGGGUUCUGGG	95 nM	51 nM	–	–
UUAUGAUUAAGAGGAUAUAUACAACAUGAGGAUCACCCAUGUACCCAUGUAGUAGAAGGCUUAUUUUUAUAUAAUAAUAUAAUU	–	–	143 nM	47.6 nM
UAAACACCCUCAUGUACCUGAGGACAUGAGGAUCACCCAUGUGAGGAUAUAGCCAUUAAAUCUAACUAGAAGGUAUAGGAAAUC	772 nM	612 nM	–	–
CACCGGCCCUAUGUGUUCUAGACAUGAGGAUCACCCAUGUAUAGAAGGGUCUUCGCGAAACGCAGACAGGAUAUGUACAGGAGU	6.31 nM	9.26 nM	–	–
GGAUGUGUGUAAGGAUAUGCAUCACUGAGAAAUUUAGUGAGGAAGAUCACAUGAGGAUCACCCAUGUAGAAGGUACACACGUGG	10.8 nM	52.7 nM	–	–
UGUCGGAGCAGAGGAUAUUACAUGAGGAUCACCCAUGUAUGAACCAAUAGCUGGAAACAGCAAUGUAAGAAGGCUGCUCCGAUA	11.8 nM	166 nM	–	–
UUGGACUACGUAGGAUAUGUAGGAUAUUCCUACAUGAGGAUCACCCAUGUUAGCAUGGAAGAAGGACAGAAGGACGUGGUCCAU	–	–	1360 nM	15.8 nM
UUAAUUAUACAAGGAUAUCUAUUGUUGUUUCGACUUACAUGAGGAUCACCCAUGUUAAUAUGUUUAGAGAAGGUGUAUUUUCAG	–	–	55.1 nM	35.8 nM
ACUAAUUAGUGAGGAUAUACAUAAUUUAUAACUGUAGAAGGCACAAACCUCAAUACAUGAGGAUCACCCAUGUGGUAUAUAAAU	244 nM	434 nM	–	–
UUGCCUCAGAACAUGAGGAUCACCCAUGUGCUGCGGGCAACGUAGGAUAUGAUGGUGCAACACCAUCAGAAGGAUGAUGGUACC	–	–	5.62 nM	5.45 nM

Sequence	apparent Kd [1]	apparent Kd [2]	apparent Kd [3]	apparent Kd [4]
UGGUACAUGGGAGGAUAUGGGUUGAUAACAUGAGGAUCACCCAUGUUAAAAUGCCGAAAGGCAAACUAGAAGGCCCAUGUACCU	–	–	443 nM	32.2 nM
GUCUCACAUGAGGAUCACCCAUGUGAGGAUAUGGAUUCGCUGGCCGUAGCCAGUGGAUCCAGAAGGCGCGUGAU	59.1 nM	58.8 nM	–	–
AGCUAGUACCGAGGAUAUACAUACAUGAGGAUCACCCAUGUAUACAUGAAUUUAUGAGACUACAUGUAGAAGGCGGUACUAGCA	–	–	58.9 nM	15.9 nM
AAAAGACAUGAGGAUCACCCAUGUAAAGACGUAGGAGGAUAUGUCUUGAAAAAAGACUUGACAGAAGGCCUGUGUC	–	–	26.4 nM	19 nM
AAAAUCAAUUGAGGAUAUUCAUACACUACAUACGGAGAAGGCAAACAAUCAUGAGGACAUGAGGAUCACCCAUGUUGUGACCAU	–	–	22.3 nM	16.3 nM
AAAGGACGAGGAUAUACAUGAGGAUCACCCAUGUGUAAAACGUAAUAAAAUAACUUAUGUAGAAGGCGUCCAAA	30.6 nM	216 nM	–	–
UAGUACUAGGGAGGAUAUGGGAAGAUACAUGAGGAUCACCCAUGUUUAAGAAUGCCGAGAGGCAACUAGAAGGCCCUAGUACCU	–	–	463 nM	19.2 nM
GCUAUAGAUGUAGGAUAUCAUAUAGAAGCUAUGUGAGAAGGACAUGAGGAUCACCCAUGUCAAUGGCUGGAGCGAAGUUAUGGC	30.4 nM	35.2 nM	–	–
CGAUGUUAUGCAGGAUAUCUCUCUUGUUAGAGGAGAGAAGGGCAUAGGGAGACAUACGCCUUAUUACAUGAGGAUCACCCAUGU	9.38 nM	8.24 nM	–	–
GCGCUGCGUCAGAAGGGCCGAAAAGAGAAGACGGCAGGAUAUGACAUGAGGAUCACCCAUGUACACGUCGCCGUGGGUGUUGGA	57.9 nM	65 nM	–	–
GCUGUCGCAUGAGGAUAUGGACAGCUUUGCUGUCCAGAAGGCAUGUCGAUAGACAUGAGGAUCACCCAUGUAGUAAAGACAGCA	–	–	588 nM	64.6 nM
AAUUUACAUGAGGAUCACCCAUGUGAGGAUAUACACACAUGCUUGUUAUUGCGUGUGUGUAGAAGGCGCGUGAU	97.3 nM	153 nM	–	–
GCACCAAGAGGAUAUACCGAGGUCAUCUACUUUGCAUAGCGACAUGAGGAUCACCCAUGUAGAAGGUUUGUCGU	95.4 nM	80.6 nM	–	–
CUUAUUUUCGAAGGAUAUGGAUACAUGAGGAUCACCCAUGUAUAAAAUGAGAUCUAUUAUAUGAUCCAGAAGGUCGUUGUUUAU	33.4 nM	59.2 nM	–	–
UGUUGUAUUACAGGAUAUCUAGUAUUUUGAUUUAGAGAAGGGUAUUCACAUGAGGAUCACCCAUGUAUAUACGAGGAAGUUGUG	–	–	52.4 nM	57.4 nM
GAAAACGCAGAGGAUAUUUCAGAUCCUAGCUGCAAAGAAGGCUGCACAUGAGGAUCACCCAUGUGGUCCUGAAG	65.1 nM	155 nM	–	–
GGUACUAUCACAGGAUAUGCUUUCCUUUGGGAAGCAGAAGGGUGUAACAUGAGGAUCACCCAUGUGGUGCCCGGGCGUGAGCCC	–	–	51.7 nM	14.8 nM
ACUUUACAUGAGGAUCACCCAUGUUUUGGUGGAUCAGGAUAUAAAUUGAAUGAGUUUUAGUUAGAAGGGAUAUUUA	–	–	89.8 nM	99 nM
CCUAGAUAGGGAGGAUAUCACAACCAUCCCGGCGAUCCAACUACAUGAGGAUCACCCAUGUGGUGUGAGAAGGCCCAGUAAUAG	143 nM	78.6 nM	–	–
ACGUGUUAUACAGGAUAUGUAUAGGUAUAAUCAUACAGUUAUUAAUUAAUGACAGAAGGGUAAACAUGAGGAUCACCCAUGUCA	511 nM	248 nM	–	–
UAGUAUAAGGGCAUUAAACAUGAGGAUCACCCAUGUACGAUAGAGGAUAUGCAUUUCAGUUUAGAGUAGAAGGUUAGAGAAUAU	39.1 nM	47.4 nM	–	–
GGAUGACAAAGUCAUCCAAUUCGAACAUGAGGAUCACCCAUGUAGGAUAUGGUACUCAAAGAGUACCAGAAGGACAUGUGCUUU	38.1 nM	145 nM	–	–
UCAUUUAUUACAGGAUAUAUUAGUAUACAGUUGUUUGGUUAUUACAUAUUAAUAGAAGGGUAGAACAUGAGGAUCACCCAUGUA	–	–	234 nM	119 nM

From the EternaBench riboswitch data
